Source: paper PMC8237268 (Journal of Medicinal Chemistry, 2021)

Assays:
Format in all cases: binding
p65_45/14-3-3γ [1] = target: T1, p65_45/14-3-3γ (Homo sapiens, UniProt P61981+Q04206); test: Fluorescence anisotropy; conditions: 50 μM 14-3-3γ, 100 nM p65_45
p65_45/14-3-3σΔC complex = p65_45/14-3-3σΔC complex (Homo sapiens, UniProt P31947+Q04206, E49R); test: X-ray crystal soaking of fragments into p65_45/14-3-3σΔC crystals; conditions: soak 10 mM compound, 7 days; imine bond to Lys122 of 14-3-3
p65_45/14-3-3σΔC complex, sequence (P31947 1-231, other chains not shown): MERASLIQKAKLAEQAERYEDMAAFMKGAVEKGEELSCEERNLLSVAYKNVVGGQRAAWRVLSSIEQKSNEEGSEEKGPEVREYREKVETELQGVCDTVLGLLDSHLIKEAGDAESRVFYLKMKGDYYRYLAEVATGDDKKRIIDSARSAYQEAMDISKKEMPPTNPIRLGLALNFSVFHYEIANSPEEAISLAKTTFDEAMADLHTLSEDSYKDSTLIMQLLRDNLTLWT
In short: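 His-tag-free 14-3-3σΔC (12 mg/mL) was complexed overnight 1:2 with N-acetyl, C-amide p65 pSer45 peptide in 20 mM HEPES pH 7.5, 2 mM MgCl2, 2 mM β-mercaptoethanol. Crystals grew in hanging drops (95 mM HEPES pH 7.5, 27–28% PEG400, 190 mM CaCl2, 5% glycerol). Test compound from DMSO stock was added to final 10 mM (≤1% DMSO) for 7 days. Crystals were flash-frozen; binding was judged from 2Fo-Fc density.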

p65_45/14-3-3γ [2] = target: T1, p65_45/14-3-3γ; test: Fluorescence anisotropy; conditions: fold-change of apparent KD in comparison to a DMSO control, 1 mM fragment
ERα-peptide/14-3-3γ = target: T2, ERα-peptide/14-3-3γ (Homo sapiens, UniProt P61981); test: FA compound titration, selectivity: ERα-peptide and 14-3-3γ; conditions: 0.1 μM 14-3-3γ, 10 nM peptide
T2 sequence (P61981 1-247): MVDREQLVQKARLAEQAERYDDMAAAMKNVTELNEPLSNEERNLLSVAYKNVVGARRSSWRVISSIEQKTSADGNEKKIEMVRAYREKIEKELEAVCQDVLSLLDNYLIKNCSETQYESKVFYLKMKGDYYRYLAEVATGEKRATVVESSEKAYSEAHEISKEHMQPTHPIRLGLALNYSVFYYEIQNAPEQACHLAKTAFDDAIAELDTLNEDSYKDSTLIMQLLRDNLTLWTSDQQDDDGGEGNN

p53-peptide/14-3-3γ = target: T3, p53-peptide/14-3-3γ (Homo sapiens, UniProt P61981); test: FA compound titration, selectivity: p53-peptide and 14-3-3γ; conditions: 0.3 μM 14-3-3γ, 10 nM peptide
T3 sequence (P61981 1-247): T2 sequence (P61981 1-247)

TAZ-peptide/14-3-3γ = target: T4, TAZ-peptide/14-3-3γ (Homo sapiens, UniProt P61981); test: FA compound titration, selectivity: TAZ-peptide and 14-3-3γ; conditions: 0.1 μM 14-3-3γ, 10 nM peptide
T4 sequence (P61981 1-247): T2 sequence (P61981 1-247)

| Compound | ternary complex formation in FA compound titration (in words) (p65_45/14-3-3γ [1]) | binding of the fragment in X-ray crystal soaking experiments (p65_45/14-3-3σΔC complex) | also measured |
| --- | --- | --- | --- |
| O=Cc1ccc([N+](=O)[O-])c(N2CCC(O)CC2)c1 [13f] | did not elicit significant ternary complex formation | significant electron density coverage | – |
| O=Cc1ccc([N+](=O)[O-])c(OC(=O)C2CCC2)c1 [10a] | – | bound to Lys122 | – |
| O=Cc1ccc(S(=O)(=O)N2CCC(N3CCCC3)CC2)cc1 [23m] | – | – | SF (stabilization factor) (p65_45/14-3-3γ [2]): 4.5 fold |
| COC1CCCN(c2cc(C=O)ccc2[N+](=O)[O-])C1 (stereo not shown) [13e] | did not elicit significant ternary complex formation | significant electron density coverage | – |
| O=Cc1ccc(S(=O)(=O)N2CCNc3ccccc32)cc1 [24j] | – | – | ternary complex formation with ERα (ERα-peptide/14-3-3γ): no ternary complex formation was detected; ternary complex formation with p53 (p53-peptide/14-3-3γ): no ternary complex formation was detected; ternary complex formation with TAZ (TAZ-peptide/14-3-3γ): no ternary complex formation was detected |
| O=Cc1ccc(-n2ccnc2Br)nc1 [16d] | induced an increase in anisotropy | detected in the electron density map | – |
| O=Cc1ccc([N+](=O)[O-])c(N2CCCC(O)C2)c1 (stereo not shown) [13l] | did not elicit significant ternary complex formation | significant electron density coverage | – |
